From ChEMBL document CHEMBL4359831, “Chemoproteomics of an Indole-Based Quinone Epoxide Identifies Druggable Vulnerabilities in Vancomycin-Resistant Staphylococcus aureus” (J Med Chem, 2019)
In brackets after ≈: the same amount, converted by molar mass. Activity calls are given as the source filed them. The calls are words filed in the database; no cut-off is given here.

Columns and labels:
[1] = system: Staphylococcus aureus; assay: Antibacterial activity against Staphylococcus aureus ATCC 29213 after 16 to 18 hrs by CLSI M07-A10 protocol based dilution method; format: functional
Procedure, shortened: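 MIC against ATCC 29213 determined by a previously described protocol; values in μg/mL.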

[2] = L-cysteine reactivity in pH 7.4 phosphate buffer assessed as compound remaining at 100 uM incubated for 1 hr by HPLC analysis
[3] = system: Staphylococcus aureus; assay: Bactericidal activity against Staphylococcus aureus ATCC 29213 at 1 to 10 times MIC preincubated up to 24 hrs under shaking condition followed by bacterial plating on Tryptic Soy agar and measured after 18 to 20 hrs by time kill assay; format: functional, organism-based
[4] = Selectivity index, ratio of CC50 for African green monkey Vero cells to MIC90 for Staphylococcus aureus ATCC 29213; format: toxicity; settings: read-out: Selectivity Index
[5] = L-cysteine reactivity in pH 7.4 phosphate buffer assessed as pseudo first order rate constant at 100 uM measured at 10 mins time interval up to 60 mins by HPLC analysis
[6] = L-cysteine reactivity in pH 7.4 phosphate buffer at 100 uM preincubated for 1 hr followed by mono-bromobimane addition and measured after 30 mins by fluorescence based competition assay
[7] = system: Staphylococcus aureus; assay: Binding affinity to soluble protein in Staphylococcus aureus ATCC 29213 cells after 1 hr by Rhodamine azide fluorescence dependent gel-based ABPP assay; format: functional, organism-based
Procedure, shortened: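 Live S. aureus cultures were treated with probe (10 μM, 1 h), then lysed and fractionated into soluble and membrane proteomes. Labelling was assessed by rhodamine-azide click and SDS-PAGE fluorescence.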

[8] = system: Staphylococcus aureus; assay: Binding affinity to membrane protein in Staphylococcus aureus ATCC 29213 cell lysates after 1 hr by Rhodamine azide fluorescence dependent gel-based ABPP assay; format: functional; settings: Lysate
Procedure, shortened: (§1)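 S. aureus soluble or fractionated membrane lysates were incubated 1 h with alkyne probe (0.01–100 μM), then Cu-catalysed click with rhodamine-azide. Proteomes were resolved by SDS-PAGE and visualised by in-gel fluorescence (gel-based ABPP).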

[9] = system: Staphylococcus aureus; assay: Binding affinity to soluble protein in Staphylococcus aureus ATCC 29213 cell lysates after 1 hr by Rhodamine azide fluorescence dependent gel-based ABPP assay; format: functional; settings: Lysate; procedure, shortened: as §1
[10] = system: Staphylococcus aureus; assay: Antibacterial activity against vancomycin-resistant Staphylococcus aureus SA-HIP-11983 after 16 to 18 hrs by CLSI M07-A10 protocol based dilution method; format: functional
[11] = system: Staphylococcus aureus; assay: Antibacterial activity against vancomycin-resistant Staphylococcus aureus AIS100050 after 16 to 18 hrs by CLSI M07-A10 protocol based dilution method; format: functional
[12] = system: Staphylococcus aureus; assay: Antibacterial activity against vancomycin-resistant Staphylococcus aureus 1002434 after 16 to 18 hrs by CLSI M07-A10 protocol based dilution method; format: functional
[13] = system: Staphylococcus aureus; assay: Antibacterial activity against vancomycin-resistant Staphylococcus aureus HIP11714 after 16 to 18 hrs by CLSI M07-A10 protocol based dilution method; format: functional
[14] = system: Staphylococcus aureus; assay: Antibacterial activity against vancomycin-resistant Staphylococcus aureus SA-HIP-15178 after 16 to 18 hrs by CLSI M07-A10 protocol based dilution method; format: functional
[15] = system: Staphylococcus aureus; assay: Antibacterial activity against vancomycin-resistant Staphylococcus aureus HIP14300 after 16 to 18 hrs by CLSI M07-A10 protocol based dilution method; format: functional
[16] = system: Staphylococcus aureus; assay: Antibacterial activity against vancomycin-resistant Staphylococcus aureus SA-71080 after 16 to 18 hrs by CLSI M07-A10 protocol based dilution method; format: functional
[17] = system: Staphylococcus aureus; assay: Antibacterial activity against vancomycin-resistant Staphylococcus aureus SA-HIP-14300 after 16 to 18 hrs by CLSI M07-A10 protocol based dilution method; format: functional
[18] = system: Staphylococcus aureus; assay: Binding affinity to Staphylococcus aureus ATCC 29213 C-terminal His6-tagged MarR_05815 C12A mutant expressed in Escherichia coli BL21(DE3) cells up to 100 uM incubated for 1 hr by Rhodamine azide fluorescence dependent gel-based ABPP assay
Procedure, shortened: (§2)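 Recombinant His-tagged protein purified from E. coli by Ni-NTA affinity chromatography; wild-type and Cys-to-Ala variant treated with increasing alkyne quinone-epoxide probe (0–100 μM) for 1 h. Then Cu-catalysed click reaction with rhodamine-azide, SDS-PAGE resolution, and in-gel fluorescence visualisation of probe labelling.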

[19] = system: Escherichia coli; assay: Binding affinity to soluble protein in Escherichia coli ATCC 25922 cell lysates after 1 hr by Rhodamine azide fluorescence dependent gel-based ABPP assay; format: functional; settings: Lysate
[20] = system: Staphylococcus aureus; assay: Binding affinity to Staphylococcus aureus ATCC 29213 C-terminal His6-tagged MarR_05815 (Cys12 residue) expressed in Escherichia coli BL21(DE3) cells up to 100 uM incubated for 1 hr by Rhodamine azide fluorescence dependent gel-based ABPP assay
Procedure, shortened: (§3)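 Recombinant His-tagged MarR proteins were purified from E. coli by Ni-NTA, as wild type and as Cys→Ala variants (C61A MarR_12840; C12A MarR_05815). Proteins were labelled with probe at 0–100 μM for 1 h, then click with rhodamine-azide and SDS-PAGE fluorescence read-out.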

[21] = system: Staphylococcus aureus; assay: Cysteine reactivity in iodoacetamide treated Staphylococcus aureus ATCC 29213 cell lysates at 10 uM incubated for 1 hr by Rhodamine azide fluorescence dependent gel-based competitive ABPP assay; format: subcellular; settings: Cell lysate
Procedure, shortened: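 Fractionated S. aureus soluble and membrane lysates were pretreated with excess iodoacetamide (10 mM), then chased with probe (10 μM). Read-out was rhodamine-azide click and SDS-PAGE in-gel fluorescence.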

[22] = system: Escherichia coli; assay: Binding affinity to membrane protein in Escherichia coli ATCC 25922 cell lysates after 1 hr by Rhodamine azide fluorescence dependent gel-based ABPP assay; format: functional; settings: Lysate
[23] = system: Staphylococcus aureus; assay: Binding affinity to Staphylococcus aureus ATCC 29213 C-terminal His6-tagged MarR_12840 C61A mutant expressed in Escherichia coli BL21(DE3) cells up to 100 uM incubated for 1 hr by Rhodamine azide fluorescence dependent gel-based ABPP assay; procedure, shortened: as §2
[24] = system: Escherichia coli; assay: Binding affinity to membrane protein in Escherichia coli ATCC 25922 cells after 1 hr by Rhodamine azide fluorescence dependent gel-based ABPP assay; format: functional, organism-based
[25] = system: Staphylococcus aureus; assay: Binding affinity to Staphylococcus aureus ATCC 29213 C-terminal His6-tagged MarR_12840 (Cys61 residue) expressed in Escherichia coli BL21(DE3) cells up to 100 uM incubated for 1 hr by Rhodamine azide fluorescence dependent gel-based ABPP assay; procedure, shortened: as §3
[26] = system: Escherichia coli; assay: Binding affinity to soluble protein in Escherichia coli ATCC 25922 cells after 1 hr by Rhodamine azide fluorescence dependent gel-based ABPP assay; format: functional, organism-based
[27] = system: Staphylococcus aureus; assay: Bactericidal activity against vancomycin-resistant Staphylococcus aureus HIP11714 at 10 times MIC measured up to 24 hrs by time kill assay; format: functional, organism-based

Compound: O=C1c2ccc3c4ccccc4n(-c4ccccc4)c3c2C(=O)C2OC12 (centres undefined)
- MIC [1]: 2 µg/mL (≈ 5.89 µM)
- Activity [2]: 57%

Compound: Cn1c2ccccc2c2ccc3c(c21)C(=O)C1OC1C3=O (centres undefined)
- MIC [1]: 4 µg/mL (≈ 14.4 µM)
- Activity [2]: 27%

Compound: COc1ccc(C23OC2C(=O)c2c(ccc4c5ccccc5n(C(C)C)c24)C3=O)cc1 (centres undefined)
- MIC [1]: > 64 µg/mL

Compound: CC(C)n1c2ccccc2c2ccc3c(c21)C(=O)C1(c2ccccc2)OC1C3=O (centres undefined)
- MIC [1]: 0.0625 µg/mL (≈ 0.164 µM)
- Activity [3]: Active
- selectivity ratio [4]: > 200

Compound: CC(C)n1c2ccccc2c2ccc3c(c21)C(=O)C1OC1(c1ccccc1)C3=O (centres undefined)
- MIC [1]: > 64 µg/mL
- K [5]: 0.78 ×10⁻² /min
- Activity [6]: Active

Compound: C#CCCCn1c2ccccc2c2ccc3c(c21)C(=O)C1OC1(c1ccccc1)C3=O (centres undefined)
- Activity [7]: Active
- MIC [1]: > 64 µg/mL
- Activity [8]: Active
- Activity [6]: Active
- Activity [9]: inactive

Compound: Cc1cc2c3ccccc3n(C(C)C)c2c2c1C(=O)C1OC1C2=O (centres undefined)
- MIC [1]: 4 µg/mL (≈ 12.5 µM)
- Activity [2]: 84%

Compound: CN[C@H](CC(C)C)C(=O)N[C@H]1C(=O)N[C@@H](CC(N)=O)C(=O)N[C@H]2C(=O)N[C@H]3C(=O)N[C@H](C(=O)N[C@H](C(=O)O)c4cc(O)cc(O)c4-c4cc3ccc4O)[C@H](O)c3ccc(c(Cl)c3)Oc3cc2cc(c3O[C@@H]2O[C@H](CO)[C@@H](O)[C@H](O)[C@H]2O[C@H]2C[C@](C)(N)[C@H](O)[C@H](C)O2)Oc2ccc(cc2Cl)[C@H]1O [VANCOMYCIN]
- MIC [10]: 32 to 64 µg/mL (≈ 22.1 to 44.2 µM)
- MIC [11]: 32 to 64 µg/mL (≈ 22.1 to 44.2 µM)
- MIC [12]: > 64 µg/mL
- MIC [13]: > 64 µg/mL
- MIC [14]: 32 to 64 µg/mL (≈ 22.1 to 44.2 µM)
- MIC [15]: > 64 µg/mL
- MIC [16]: 32 to 64 µg/mL (≈ 22.1 to 44.2 µM)
- MIC [17]: > 64 µg/mL

Compound: CCc1cc2c3ccccc3n(C(C)C)c2c2c1C(=O)C1OC1C2=O (centres undefined)
- MIC [1]: 64 µg/mL (≈ 192 µM)
- Activity [2]: 88%

Compound: COc1ccc(C23OC2C(=O)c2ccc4c5ccccc5n(C(C)C)c4c2C3=O)cc1 (centres undefined)
- MIC [1]: 0.5 µg/mL (≈ 1.22 µM)

Compound: O=C1c2ccc3c([nH]c4ccccc43)c2C(=O)C2OC12 (centres undefined)
- MIC [1]: 4 µg/mL (≈ 15.2 µM)
- Activity [2]: 33%

Compound: C#CCCCn1c2ccccc2c2ccc3c(c21)C(=O)C1OC1C3=O (centres undefined)
- Activity [7]: Active
- MIC [1]: 1 µg/mL (≈ 3.04 µM)
- Activity [18]: inactive
- Activity [19]: Active
- Activity [8]: Active
- Activity [20]: Dose-dependent effect
- Activity [21]: inactive
- Activity [22]: Active
- Activity [23]: inactive
- Activity [24]: inactive
- Activity [25]: Dose-dependent effect
- Activity [26]: inactive
- Activity [6]: Active
- Activity [9]: Dose-dependent effect

Compound: Cc1cc2c([nH]c3ccccc32)c2c1C(=O)C1OC1C2=O (centres undefined)
- MIC [1]: > 16 µg/mL
- Activity [2]: 86%

Compound: CC(C)n1c2ccccc2c2ccc3c(c21)C(=O)C1(c2ccc(Br)cc2)OC1C3=O (centres undefined)
- MIC [1]: 1 µg/mL (≈ 2.17 µM)

Compound: CCCCCCCCCC(=O)N[C@@H](Cc1c[nH]c2ccccc12)C(=O)N[C@@H](CC(N)=O)C(=O)N[C@@H](CC(=O)O)C(=O)N[C@@H]1C(=O)NCC(=O)N[C@@H](CCCN)C(=O)N[C@H](CC(=O)O)C(=O)N[C@H](C)C(=O)N[C@@H](CC(=O)O)C(=O)NCC(=O)N[C@H](CO)C(=O)N[C@@H]([C@@H](C)CC(=O)O)C(=O)N[C@@H](CC(=O)c2ccccc2N)C(=O)O[C@@H]1C
- Activity [27]: Active

Compound: CCn1c2ccccc2c2ccc3c(c21)C(=O)C1OC1C3=O (centres undefined)
- MIC [1]: 2 µg/mL (≈ 6.87 µM)
- Activity [2]: 33%

Compound: CC(C)n1c2ccccc2c2ccc3c(c21)C(=O)C1OC1(c1ccc(Br)cc1)C3=O (centres undefined)
- MIC [1]: > 64 µg/mL

Compound: CCn1c2ccccc2c2cc(C)c3c(c21)C(=O)C1OC1C3=O (centres undefined)
- MIC [1]: 2 µg/mL (≈ 6.55 µM)
- Activity [2]: 93%
